# Screens: PubChem BioAssay, several laboratories
# core dimer inh = HCV core protein dimerization inhibition. TR-FRET GST/Flag-core106 dimerization, 1536-well. inhibition, % at 5 µM. hit rate 0.33% among 300,000. AID 1899;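 active = inhibition above the mean of all tested compounds plus 3 SD, set per screening campaign, cut at about 45% in these data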
#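 assay system = GST-tagged and Flag-tagged HCV core protein residues 1-106 | controls = unlabelled core106 and no-GST-core106 wells | incubation = compound-protein-antibody incubation 4 h at 22.5 °C | probe or stimulus = Eu donor and XL665 acceptor anti-tag antibodies | read-out = % inhibition based on acceptor/donor emission ratio | signal = TR-FRET 671 and 617 nm emission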
# NS3 helicase inh = blocks Hepatitis C virus NS3 helicase unwinding; NS3 helicase DNA unwinding, Cy5 molecular beacon fluorescence; inhibition, % at 10.9 µM; hit rate 0.56% among 290,000; AID 1800;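 active = inhibition above the mean of all tested compounds plus 3 SD, set per campaign, cut at about 35% in these data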;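 also: 0% = DMSO wells and 100% = thioflavine S control wells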
#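 Compound dosing – single dose, 10.9 µM nominal final, DMSO 0.8% final · System – NS3 helicase fragment of HCV · Buffer or medium – MOPS pH 6.5, MgCl2, DTT, Tween20, BSA · Signal – Cy5 beacon fluorescence read at start and 1 h · Also added – annealed dual-labelled DNA beacon duplex, ATP-started · Schedule – 1 h at 25 °C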
# A3G deaminase = inhibitors of human APOBEC3G DNA deaminase. Q9HC16. recombinant A3G, ssDNA deamination FAM/TAMRA fluorescence. inhibition, % at 20 µM. hit rate 0.28% among 330,000. AID 493012;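 active = inhibition of at least 40% at 20 µM, with no more than 30% in the related APOBEC3A deaminase screen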;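 also: plate controls were DMSO wells with A3G for no effect and wells lacking A3G enzyme for full effect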
# A3A deaminase = blocks human APOBEC3A ssDNA deamination. recombinant A3A, FAM/TAMRA ssDNA deamination fluorescence. inhibition, % at 20 µM. P31941. hit rate 0.41% among 330,000;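 active = at least 40% inhibition at 20 µM here, with at most 30% in a related deaminase screen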;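 also: plate controls were A3A with DMSO for no effect and wells lacking A3A enzyme for full effect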
# Target sequence (P31941 whole entry, looked up): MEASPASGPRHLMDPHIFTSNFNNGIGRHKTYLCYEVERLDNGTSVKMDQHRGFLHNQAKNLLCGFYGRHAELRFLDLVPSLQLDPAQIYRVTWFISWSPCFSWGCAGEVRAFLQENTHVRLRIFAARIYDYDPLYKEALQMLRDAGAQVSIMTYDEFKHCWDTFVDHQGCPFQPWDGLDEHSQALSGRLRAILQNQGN
# PRMT1 inh = PRMT1 (human) inhibition, primary screen. inhibition, % at 2.79 µM. recombinant PRMT1, activity-based probe fluorescence polarization. AID 652257. hit rate 1.3% among 370,000. Q99873;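 active = inhibition above about 21% made by adding two undisclosed values, limit read from the data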
# ABHD5 PLIN5 PPI = ABHD5-PLIN5 protein interaction inhibition. Q00G26+Q8WTS1. Split G. princeps luciferase complementation, luminescence, 4 h. inhibition, % at 4 µM. hit rate 0.78% among 360,000. AID 602281;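 active = inhibition above the mean inhibition across every tested compound plus 3 SD, cut at about 22% in these data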;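 also: 0% = DMSO only wells and the 100% control is not disclosed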
# NS3 helicase cf = HCV NS3 helicase inhibition, confirmation assay | hit rate 31% among 1,600 | inhibition, % at 10.9 µM | shares compounds with NS3 helicase inh | NS3 helicase DNA unwinding, Cy5 molecular beacon fluorescence | AID 1943;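 active = inhibition above the mean of all tested compounds plus 3 SD, cutoff set per campaign, cut at about 36% in these data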
# DNA FID counter = displaces DNA intercalator in HCV helicase counter-screen; shares compounds with NS3 helicase inh; DNA fluorescent intercalator displacement, fluorescence; AID 1945; hit rate 4% among 1,600; inhibition, % at 7.9 µM; in the data active = inhibition above about 37%;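 also: 0% = vehicle and 100% = reference compound; higher means more displacement of ethidium bromide from the DNA hairpin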
# Numbers without * were called inactive; . = not tested or not shown. An excerpt weighted towards active compounds, which were near 2.9% of everything screened.
SMILES,core dimer inh,NS3 helicase inh,A3G deaminase,A3A deaminase,PRMT1 inh,ABHD5 PLIN5 PPI,NS3 helicase cf,DNA FID counter
Cc1ccc(C(=O)C2=C(O)C(=O)N(Cc3cccnc3)C2c2ccc(Br)cc2)o1 (stereo not drawn),-2,40*,-9,-4,0,-7,-20,-43
Cc1ccc(-n2nc3ccc(N)cc3n2)cc1C,-1,70*,-2,-1,2,4,-9,28
Cc1cc(C(=O)Cn2ncc(Cl)c(Cl)c2=O)c(C)n1CC(F)(F)F,32,57*,1,1,7,12,-12,-13
CCOC(=O)c1sc2ncn(/N=C/N(C)C)c(=O)c2c1C,-3,41*,1,0,-5,-2,-5,11
Cc1nn(Cc2ccc(Cl)c(Cl)c2)c(C)c1NC(=O)c1cc(-c2ccco2)on1,14,40*,-4,0,-3,4,-9,-55
CCOC(=O)c1ccc(N(C(=O)CNC(=O)c2ccco2)C(C(=O)NCC2CCCO2)c2ccc(OC)c(OC)c2)cc1 (stereo not drawn),8,51*,-7,-2,2,0,-10,-53
COC(=O)[C@@]1(C(C)C)N=C(c2cc(OC)c(OC)c(OC)c2)[C@]2(O1)C(=O)N(C)c1ccccc12,.,.,.,.,3,-2,.,.
CCOc1ccc(N(CC(=O)NC(C)(C)C)C(=O)CCC(=O)Nc2nccs2)cc1,-5,2,-3,0,0,7,.,.
Cc1cc(=O)[nH]c(SCC(=O)Nc2ccc(N3CCCCC3)cc2)n1,.,.,2,3,0,-2,.,.
O=C(O)CSc1cc(NS(=O)(=O)c2ccc(Br)cc2)c2ccccc2c1O,-13,55*,.,.,57*,5,70*,26
O=C(CSc1n[nH]c(-c2cccnc2)n1)Nc1ccccc1C(F)(F)F,9,-5,-9,-4,-2,0,.,.
CCn1c(/C=C/Nc2ccccc2)[n+](CC)c2cc(Cl)c(Cl)cc21,-10,6,7,30,1,-4,.,.
Cc1cccc(NC(=S)NC(=O)/C=C/c2ccco2)n1,6,77*,-1,2,18,8,-14,-9
Nc1[nH]c(C(=O)c2ccccc2)c(-c2ccc(C(F)(F)F)cc2)c1C(=O)NCc1ccc(Cl)cc1Cl,.,.,.,.,-2,-5,.,.
CCC(=O)Nc1ccc2nc3c(=O)[nH]c(=S)[nH]c3nc2c1,-13,39*,28,20,14,3,-21,5
COc1ccc(/C(C)=N/NC(=S)NCCc2ccccc2)c(O)c1,7,42*,-7,0,7,-3,9,-5
CCc1ccc(N(C)S(=O)(=O)c2ccc3[nH]cc(C(=O)NCCN4CCOCC4)c(=O)c3c2)cc1,-2,-7,-2,0,3,-3,.,.
CCOC(=O)CN(Cc1ccccc1)C(=O)OC(C)(C)C,3,12,1,-7,.,.,.,.
Cn1c(=O)c2ccccc2n(CC(=O)N2CCCc3ccccc32)c1=O,-13,37*,-6,-2,0,-9,-6,-14
O=C1CCC(c2ccc3ccccc3c2)O1 (stereo not drawn),.,.,.,.,0,-1,.,.
CC1=NN(c2ccc(C(=O)O)cc2)C(=O)/C1=C/c1ccc(-c2ccccc2F)o1,9,39*,-7,-2,.,-5,-7,3
Cc1cc(C)c(C(=O)CSc2nnc(-c3ccccc3Br)o2)cc1C,.,39*,.,.,3,2,0,3
O=C(CCC(=O)N1CCSc2ccccc21)NC1CCCCC1,4,1,-9,-2,-4,-2,.,.
Cc1ccc(NC(=O)CSc2nc(O)cc(=O)n2-c2ccc(C)cc2)cc1,10,48*,0,-1,0,-6,36*,-18
CC(C)CNC(=O)COC(=O)c1c2c(nc3ccccc13)/C(=C/c1cccs1)CC2,13,74*,.,.,0,-3,-8,-9
